Measurements published in ChEMBL document CHEMBL2346637, “Effects of alkyl side chain modification of coenzyme Q10 on mitochondrial respiratory chain function and cytoprotection” (Bioorg Med Chem, 2013).

Key:
[1] = tested on: CCRF-CEM; test: Cytoprotective effect in human CEM cells assessed as reduction of diethyl maleate-induced oxidative stress measured cell viability at 0.5 uM incubated for 17 hrs prior to diethyl maleate challenge measured after 6 hrs by trypan blue exclusion assay relative to untreated control; format: functional
How it was run: (§1)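 CEM cells seeded at 5 × 10⁵ cells/mL with compound and held 17 h at 37 °C, 5% CO₂. Oxidative stress then induced with 5 mM DEM for 6 h. Viability counted on a hemocytometer by 0.4% trypan blue exclusion and expressed as percent of untreated control (untreated = 100%). Means ± S.E.M., n = 3.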

[2] = organism: Bos taurus; test: Inhibition of NADH oxidase in bovine heart submitochondrial particles at 5 uM after 5 mins by spectrophotometric analysis relative to untreated control; parameters: scale not given: the % may be the effect or the level left
How it was run: (§2)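 Bovine heart SMPs, stored in 0.25 M sucrose/10 mM Tris–HCl pH 7.4, were assayed at 30 µg protein/mL in 50 mM Hepes pH 7.5 with 5 mM MgCl₂ at 30 °C. SMPs pre-equilibrated with inhibitor for 5 min. NADH oxidation followed at 340 nm (ε 6.22 mM⁻¹ cm⁻¹). Initial rates taken from the linear trace and expressed relative to untreated control.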

[3] = organism: Bos taurus; test: Inhibition of NADH oxidase in bovine heart submitochondrial particles at 10 uM after 5 mins by spectrophotometric analysis relative to untreated control; parameters: scale not given: the % may be the effect or the level left; how it was run: as §2
[4] = tested on: CCRF-CEM; test: (§3) Blockade of diethyl maleate-induced mitochondrial membrane potential collapse in human CEM cells assessed as cells with intact mitochondrial membrane potential at 1 uM incubated for 16 hrs prior to diethyl maleate challenge measured after 120 mins by TMRM-based flow cytometric analysis (reference value: 12%); format: functional
How it was run: (§4)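 Pretreatment: CEM cells (5 × 10⁵) with or without compound for 16 h, then 5 mM DEM for 120 min. Cells washed and resuspended in PBS with glucose, stained with 250 nM TMRM for 15 min at 37 °C in the dark, washed, and read at once by flow cytometry (488 nm excitation, FL2-H). 10,000 events per run. Percentage of cells with intact potential taken from the top-right quadrant. FCCP served as depolarized control. Means ± SEM of three independent experiments in duplicate.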

[5] = tested on: CCRF-CEM; test: Cytoprotective effect in human CEM cells assessed as reduction of diethyl maleate-induced oxidative stress measured cell viability at 5 uM incubated for 17 hrs prior to diethyl maleate challenge measured after 6 hrs by trypan blue exclusion assay relative to untreated control; format: functional; how it was run: as §1
[6] = Inhibition of NADH-ubiquinone oxidoreductase activity in bovine heart submitochondrial particles using coenzyme Q1 as substrate after 5 mins by spectrophotometric analysis; parameters: species or system Bos taurus
How it was run: (§5)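 Twelve micrograms of bovine heart SMPs incubated 5 min at 39 °C with compound in 50 mM phosphate buffer, pH 7.4, with 0.25 M sucrose, 1 mM MgCl₂, antimycin A and 2 mM KCN. Reaction started with NADH and coenzyme Q₁ (each 50 µM). Decrease in NADH absorbance read at 340 nm. IC₅₀ and maximum achievable inhibition reported.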

[7] = Effect on cellular respiration in rat RGC5 cells assessed as increase in mitochondrial oxygen consumption at 10 uM after 1.5 hrs by fluorescence assay relative to vehicle-treated control; format: functional
How it was run: (§6)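 RGC-5 cells (DMEM, 10% FBS, phenol-red free) at 70,000 per well in 384-well oxygen biosensor plates, allowed to attach 20–30 min. Compounds added from DMSO stock via PBS dilution, final 3 or 10 µM, 0.1% DMSO. Six vehicle and six FCCP wells per plate. Incubated at 37 °C, 5% CO₂ for 1.5 or 24 h. Fluorescence read at 485/630 nm and expressed as fold change over vehicle at each time point. Two-tailed t test.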

[8] = organism: Bos taurus; test: Inhibition of NADH oxidase in bovine heart submitochondrial particles at 1 uM after 5 mins by spectrophotometric analysis relative to untreated control; parameters: scale not given: the % may be the effect or the level left; how it was run: as §2
[9] = tested on: CCRF-CEM; test: as §3, with “at 0.5” for “at 1”; format: functional; how it was run: as §4
[10] = Effect on cellular respiration in rat RGC5 cells assessed as increase in mitochondrial oxygen consumption at 10 uM after 24 hrs by fluorescence assay relative to vehicle-treated control; format: functional; how it was run: as §6
[11] = Effect on cellular respiration in rat RGC5 cells assessed as increase in mitochondrial oxygen consumption at 3 uM after 24 hrs by fluorescence assay relative to vehicle-treated control; format: functional; how it was run: as §6
[12] = tested on: CCRF-CEM; test: Cytoprotective effect in human CEM cells assessed as reduction of diethyl maleate-induced oxidative stress measured cell viability at 0.1 uM incubated for 17 hrs prior to diethyl maleate challenge measured after 6 hrs by trypan blue exclusion assay relative to untreated control; format: functional; how it was run: as §1
[13] = Effect on cellular respiration in rat RGC5 cells assessed as increase in mitochondrial oxygen consumption at 3 uM after 1.5 hrs by fluorescence assay relative to vehicle-treated control; format: functional; how it was run: as §6
[14] = tested on: CCRF-CEM; test: Cytoprotective effect in human CEM cells assessed as reduction of diethyl maleate-induced oxidative stress measured cell viability at 1 uM incubated for 17 hrs prior to diethyl maleate challenge measured after 6 hrs by trypan blue exclusion assay relative to untreated control; format: functional; how it was run: as §1
[15] = tested on: CCRF-CEM; test: Antioxidant activity in human CEM cells assessed as suppression of diethyl maleate-induced ROS production at 2.5 uM incubated for 16 hrs prior to diethyl maleate challenge measured after 1 hr by DCFH-DA staining-based flow cytometric analysis relative to untreated control; format: functional
How it was run: (§7)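 CEM cells (5 × 10⁵ in 1 mL) preincubated with compound 16 h at 37 °C, 5% CO₂; then 5 mM DEM for 1 h. Cells washed in PBS and loaded with 10 µM DCFH-DA for 25 min at 37 °C in the dark, then washed twice. Read by flow cytometry, 488 nm excitation, FL1-H 530 nm channel, 10,000 events after debris gating.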

[16] = tested on: CCRF-CEM; test: Antioxidant activity in human CEM cells assessed as suppression of diethyl maleate-induced ROS production at 1 uM incubated for 16 hrs prior to diethyl maleate challenge measured after 1 hr by DCFH-DA staining-based flow cytometric analysis relative to untreated control; format: functional; how it was run: as §7
[17] = organism: Bos taurus; test: Inhibition of NADH-ubiquinone oxidoreductase activity in bovine heart submitochondrial particles using coenzyme Q1 as substrate after 5 mins by spectrophotometric analysis relative to untreated control; how it was run: as §5

Row | activity [2] | activity [3] | IC50 [6] | activity [8] | Imax [17] | Compound | Activity [1] | Activity [4] | Activity [5] | fold change (FC) [7] | Activity [9] | fold change (FC) [10] | fold change (FC) [11] | Activity [12] | fold change (FC) [13] | Activity [14] | Activity [15] | Activity [16]
1 | 83.3% | 61.5% | > 30 µM | 93.5% | – | CCCCCCCCCCC1=C(C)C(=O)C(OC)=C(OC)C1=O [DECYLUBIQUINONE] | 62% | 88% | 87% | 1.2 | 78% | 1.08 | 0.99 | 69% | 1.19 | 79% | 95% | 80%
2 | 20.3% | 13.4% | 5.8 µM | 58.3% | 75% | COC1=C(OC)C(=O)C(CCCCCCCCCCO)=C(C)C1=O [IDEBENONE] | 38% | 59% | 74% | 0.99 | 35% | 0.98 | 0.98 | 25% | 1.12 | 71% | 65% | 45%
3 | 75% | 64% | > 30 µM | 89.8% | – | COC1=C(OC)C(=O)C(CCCCCCCCCCN=[N+]=[N-])=C(C)C1=O | 21% | 65% | 92% | 0.97 | 50% | 1.01 | 1.68 | 11% | 1.01 | 72% | 87% | 71%
4 | 66.3% | 59.7% | > 30 µM | 85.2% | – | CCCCCCCCCCCCCCCC1=C(C)C(=O)C(OC)=C(OC)C1=O | 87% | 92% | 94% | 1.15 | 86% | 1.52 | 1.49 | 82% | 1.14 | 90% | 100% | 100%
5 | 50.6% | 36.2% | 14.7 µM | 68.3% | 69% | COC1=C(OC)C(=O)C(CCCCCCCCC(C)(C)C)=C(C)C1=O | 43% | 85% | 93% | 1.05 | 70% | 1.16 | 1.55 | 9% | 1.08 | 72% | 100% | 88%
6 | 81.9% | 78.7% | 14.9 µM | 88.3% | 55.4% | COC1=C(OC)C(=O)C(CCCCCCCCCCC2CCCCC2)=C(C)C1=O | 83% | 91% | 93% | 1.21 | 84% | 1.51 | 1.06 | 76% | 1.17 | 87% | 100% | 100%
